Source: ChEMBL document CHEMBL5376013, “Design, synthesis and biological evaluation of novel morpholinopyrimidine-5-carbonitrile derivatives as dual PI3K/mTOR inhibitors” (RSC Med Chem, 2024)

Experiments:
Format in all cases: functional
Conditions in all cases: read-out: GI
DU-145 = experiment: Antitumor activity against human DU-145 cells assessed as growth inhibition at 10 uM relative to control
Method in brief: (§1)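 After drug addition, plates were incubated 48 h at 37 °C under 5% CO2. Adherent cells were fixed with cold TCA (10% final, 60 min, 4 °C) and suspension cells with 16% final TCA. Staining used 0.4% SRB in 1% acetic acid, solubilized in 10 mM trizma, read at A515. Percent growth was calculated from time-zero, control and treated absorbances.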

OVCAR-4 = experiment: Antitumor activity against human OVCAR-4 cells assessed as growth inhibition at 10 uM relative to control; method in brief: as §1
UACC-257 = experiment: Antitumor activity against human UACC-257 cells assessed as growth inhibition at 10 uM relative to control
Method in brief: (§2)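 Drug exposure 48 h at 37 °C, 5% CO2. Adherent cells fixed with cold TCA (10% final), suspension cells with TCA (16% final). Stained with 0.4% SRB in 1% acetic acid, dissolved in 10 mM Tris, A515. Growth relative to time-zero and untreated control.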

BT-549 = experiment: Antitumor activity against human BT-549 cells assessed as growth inhibition at 10 uM relative to control; method in brief: as §1
SK-OV-3 = experiment: Antitumor activity against human SK-OV-3 cells assessed as growth inhibition at 10 uM relative to control; method in brief: as §2
NCI-H522 = experiment: Antitumor activity against human NCI-H522 cells assessed as growth inhibition at 10 uM relative to control; method in brief: as §1
MOLT-4 = experiment: Antitumor activity against human MOLT-4 cells assessed as growth inhibition at 10 uM relative to control; method in brief: as §1
SW-620 = experiment: Antitumor activity against human SW-620 cells assessed as growth inhibition at 10 uM relative to control; method in brief: as §2
SF-268 = experiment: Antitumor activity against human SF-268 cells assessed as growth inhibition at 10 uM relative to control; method in brief: as §1
SK-MEL-2 = experiment: Antitumor activity against human SK-MEL-2 cells assessed as growth inhibition at 10 uM relative to control; method in brief: as §1
UO-31 = experiment: Antitumor activity against human UO-31 cells assessed as growth inhibition at 10 uM relative to control; method in brief: as §2
T47D = experiment: Antitumor activity against human T47D cells assessed as growth inhibition at 10 uM relative to control; method in brief: as §2
OVCAR-8 = experiment: Antitumor activity against human OVCAR-8 cells assessed as growth inhibition at 10 uM relative to control; method in brief: as §1
HOP-62 = experiment: Antitumor activity against human HOP-62 cells assessed as growth inhibition at 10 uM relative to control; method in brief: as §1
NCI-H226 = experiment: Antitumor activity against human NCI-H226 cells assessed as growth inhibition at 10 uM relative to control; method in brief: as §1
CAKI-1 = experiment: Antitumor activity against human CAKI-1 cells assessed as growth inhibition at 10 uM relative to control; method in brief: as §1
SK-MEL-28 = experiment: Antitumor activity against human SK-MEL-28 cells assessed as growth inhibition at 10 uM relative to control; method in brief: as §2
SF-539 = experiment: Antitumor activity against human SF-539 cells assessed as growth inhibition at 10 uM relative to control; method in brief: as §1
A498 = experiment: Antitumor activity against human A498 cells assessed as growth inhibition at 10 uM relative to control; method in brief: as §1
U-251 = experiment: Antitumor activity against human U-251 cells assessed as growth inhibition at 10 uM relative to control; method in brief: as §2
HT-29 = experiment: Antitumor activity against human HT-29 cells assessed as growth inhibition at 10 uM relative to control; method in brief: as §1
SF-295 = experiment: Antitumor activity against human SF-295 cells assessed as growth inhibition at 10 uM relative to control; method in brief: as §1
SK-MEL-5 = experiment: Antitumor activity against human SK-MEL-5 cells assessed as growth inhibition at 10 uM relative to control; method in brief: as §2
KM12 = experiment: Antitumor activity against human KM12 cells assessed as growth inhibition at 10 uM relative to control; method in brief: as §1
HCT-15 = experiment: Antitumor activity against human HCT-15 cells assessed as growth inhibition at 10 uM relative to control; method in brief: as §1
MDA-MB-435 = experiment: Antitumor activity against human MDA-MB-435 cells assessed as growth inhibition at 10 uM relative to control; method in brief: as §1
SN12C = experiment: Antitumor activity against human SN12C cells assessed as growth inhibition at 10 uM relative to control; method in brief: as §2
786-0 = experiment: Antitumor activity against human 786-0 cells assessed as growth inhibition at 10 uM relative to control; method in brief: as §1
RXF 393 = experiment: Antitumor activity against human RXF 393 cells assessed as growth inhibition at 10 uM relative to control; method in brief: as §1
ACHN = experiment: Antitumor activity against human ACHN cells assessed as growth inhibition at 10 uM relative to control; method in brief: as §1
OVCAR-3 = experiment: Antitumor activity against human OVCAR-3 cells assessed as growth inhibition at 10 uM relative to control; method in brief: as §1
M14 = experiment: Antitumor activity against human M14 cells assessed as growth inhibition at 10 uM relative to control; method in brief: as §1
HL-60 = experiment: Antitumor activity against human HL-60 cells assessed as growth inhibition at 10 uM relative to control; method in brief: as §1
MDA-MB-231 = experiment: Antitumor activity against human MDA-MB-231 cells assessed as growth inhibition at 10 uM relative to control; method in brief: as §1
UACC-62 = experiment: Antitumor activity against human UACC-62 cells assessed as growth inhibition at 10 uM relative to control; method in brief: as §2
COLO 205 = experiment: Antitumor activity against human COLO 205 cells assessed as growth inhibition at 10 uM relative to control; method in brief: as §1
HOP-92 = experiment: Antitumor activity against human HOP-92 cells assessed as growth inhibition at 10 uM relative to control; method in brief: as §1
IGROV-1 = experiment: Antitumor activity against human IGROV-1 cells assessed as growth inhibition at 10 uM relative to control; method in brief: as §1
HCT-116 = experiment: Antitumor activity against human HCT-116 cells assessed as growth inhibition at 10 uM relative to control; method in brief: as §1
NCI-H460 = experiment: Antitumor activity against human NCI-H460 cells assessed as growth inhibition at 10 uM relative to control; method in brief: as §1
LOX IMVI = experiment: Antitumor activity against human LOX IMVI cells assessed as growth inhibition at 10 uM relative to control; method in brief: as §1
PC-3 = experiment: Antitumor activity against human PC-3 cells assessed as growth inhibition at 10 uM relative to control; method in brief: as §1
NCI-H322M = experiment: Antitumor activity against human NCI-H322M cells assessed as growth inhibition at 10 uM relative to control; method in brief: as §1
SNB-75 = experiment: Antitumor activity against human SNB-75 cells assessed as growth inhibition at 10 uM relative to control; method in brief: as §2
EKVX = experiment: Antitumor activity against human EKVX cells assessed as growth inhibition at 10 uM relative to control; method in brief: as §1
MDA-MB-468 = experiment: Antitumor activity against human MDA-MB-468 cells assessed as growth inhibition at 10 uM relative to control; method in brief: as §1

N#Cc1c(-c2ccc(Cl)cc2)nc(N/N=C2/C(=O)Nc3ccc(Br)cc32)nc1N1CCOCC1
inhibition of growth at 10 µM (DU-145): < 1%
inhibition of growth at 10 µM (OVCAR-4): < 1%
inhibition of growth at 10 µM (UACC-257): < 1%
inhibition of growth at 10 µM (BT-549): < 1%
inhibition of growth at 10 µM (SK-OV-3): < 1%
inhibition of growth at 10 µM (NCI-H522): < 1%
inhibition of growth at 10 µM (MOLT-4): < 1%
inhibition of growth at 10 µM (SW-620): < 1%
inhibition of growth at 10 µM (SF-268): < 1%
inhibition of growth at 10 µM (SK-MEL-2): < 1%
inhibition of growth at 10 µM (UO-31): 28.7%
inhibition of growth at 10 µM (T47D): < 1%
inhibition of growth at 10 µM (OVCAR-8): < 1%
inhibition of growth at 10 µM (HOP-62): < 1%
inhibition of growth at 10 µM (NCI-H226): < 1%
inhibition of growth at 10 µM (CAKI-1): < 1%
inhibition of growth at 10 µM (SK-MEL-28): < 1%
inhibition of growth at 10 µM (SF-539): < 1%
inhibition of growth at 10 µM (A498): 26.3%
inhibition of growth at 10 µM (U-251): 33.6%
inhibition of growth at 10 µM (HT-29): < 1%
inhibition of growth at 10 µM (SF-295): < 1%
inhibition of growth at 10 µM (SK-MEL-5): < 1%
inhibition of growth at 10 µM (KM12): < 1%
inhibition of growth at 10 µM (HCT-15): 1%
inhibition of growth at 10 µM (MDA-MB-435): < 1%
inhibition of growth at 10 µM (SN12C): < 1%
inhibition of growth at 10 µM (786-0): < 1%
inhibition of growth at 10 µM (RXF 393): < 1%
inhibition of growth at 10 µM (ACHN): < 1%
inhibition of growth at 10 µM (OVCAR-3): < 1%
inhibition of growth at 10 µM (M14): < 1%
inhibition of growth at 10 µM (HL-60): < 1%
inhibition of growth at 10 µM (MDA-MB-231): 14.2%
inhibition of growth at 10 µM (UACC-62): < 1%
inhibition of growth at 10 µM (COLO 205): 1%
inhibition of growth at 10 µM (HOP-92): < 1%
inhibition of growth at 10 µM (IGROV-1): < 1%
inhibition of growth at 10 µM (HCT-116): 16.8%
inhibition of growth at 10 µM (NCI-H460): < 1%
inhibition of growth at 10 µM (LOX IMVI): 14.6%
inhibition of growth at 10 µM (PC-3): < 1%
inhibition of growth at 10 µM (NCI-H322M): < 1%
inhibition of growth at 10 µM (SNB-75): < 1%
inhibition of growth at 10 µM (EKVX): < 1%
inhibition of growth at 10 µM (MDA-MB-468): < 1%

N#Cc1c(-c2ccc(Cl)cc2)nc(N/N=C/c2cccc([N+](=O)[O-])c2)nc1N1CCOCC1
inhibition of growth at 10 µM (DU-145): 13.1%
inhibition of growth at 10 µM (OVCAR-4): 22.3%
inhibition of growth at 10 µM (UACC-257): < 1%
inhibition of growth at 10 µM (BT-549): 27.6%
inhibition of growth at 10 µM (SK-OV-3): 11.1%
inhibition of growth at 10 µM (NCI-H522): 24.1%
inhibition of growth at 10 µM (MOLT-4): 36.6%
inhibition of growth at 10 µM (SW-620): < 1%
inhibition of growth at 10 µM (SF-268): 12.3%
inhibition of growth at 10 µM (SK-MEL-2): 10.4%
inhibition of growth at 10 µM (UO-31): 65.1%
inhibition of growth at 10 µM (T47D): 42%
inhibition of growth at 10 µM (OVCAR-8): 12.5%
inhibition of growth at 10 µM (HOP-62): < 1%
inhibition of growth at 10 µM (NCI-H226): 28.7%
inhibition of growth at 10 µM (CAKI-1): 28.1%
inhibition of growth at 10 µM (SK-MEL-28): 10.2%
inhibition of growth at 10 µM (SF-539): 17.7%
inhibition of growth at 10 µM (A498): 47.5%
inhibition of growth at 10 µM (U-251): 40.1%
inhibition of growth at 10 µM (HT-29): < 1%
inhibition of growth at 10 µM (SF-295): < 1%
inhibition of growth at 10 µM (SK-MEL-5): 14.9%
inhibition of growth at 10 µM (KM12): < 1%
inhibition of growth at 10 µM (HCT-15): 23%
inhibition of growth at 10 µM (MDA-MB-435): 12.1%
inhibition of growth at 10 µM (SN12C): 10.6%
inhibition of growth at 10 µM (786-0): 13.2%
inhibition of growth at 10 µM (RXF 393): 56.6%
inhibition of growth at 10 µM (ACHN): 21.3%
inhibition of growth at 10 µM (OVCAR-3): 11.2%
inhibition of growth at 10 µM (M14): 16.4%
inhibition of growth at 10 µM (HL-60): 13.5%
inhibition of growth at 10 µM (MDA-MB-231): 17.6%
inhibition of growth at 10 µM (UACC-62): 27.6%
inhibition of growth at 10 µM (COLO 205): 14.6%
inhibition of growth at 10 µM (HOP-92): 28.7%
inhibition of growth at 10 µM (IGROV-1): 28.1%
inhibition of growth at 10 µM (HCT-116): 20.1%
inhibition of growth at 10 µM (NCI-H460): 14.5%
inhibition of growth at 10 µM (LOX IMVI): 26%
inhibition of growth at 10 µM (PC-3): 35.8%
inhibition of growth at 10 µM (NCI-H322M): 14.3%
inhibition of growth at 10 µM (SNB-75): 33.4%
inhibition of growth at 10 µM (EKVX): 33.8%
inhibition of growth at 10 µM (MDA-MB-468): 26.1%
